# In the library only some 1.8% were active in any assay of this set; here they are far more common.
# NR2E3 ag-1: inhibitors of NR2E3-RetCOR corepressor binding, primary screen, NR2E3 agonist project, biochemical, TR-FRET, GST-NR2E3, biotin-RetCOR. Photoreceptor-specific nuclear receptor (Homo sapiens), Q9Y5X4. 1536-well. inhibition of corepressor binding, % at 4.78 µM. 320,000 compounds, 0.12% hits. AID 2300, 2010;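 active means percent inhibition above the cutoff of mean plus 3 SD of all tested compounds, set per screening campaign, cut at about 20% in these data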;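 further: 0% = DMSO wells and 100% = biotin wells as full block of FRET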
#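 Material: NR2E3–RetCOR corepressor complex / Incubation: Compound–protein incubation for 5 h at 4 °C / Dosing: compound at 4.8 µM, single dose / Detection: time-resolved FRET / Benchmarks: high control biotin, low control 0.6% DMSO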
# NR2E3 ag-2: NR2E3 agonists in two-hybrid cells, primary screen, cell-based, luminescence, CHO-S, Gal4-NCOR/VP16-NR2E3 | Photoreceptor-specific nuclear receptor (Homo sapiens), Q9Y5X4 | luciferase | inhibition of corepressor binding, % at 3.98 µM | 360,000 compounds, 0.35% hits;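 active means inhibition above the mean of all tested compounds plus 3 SD, cut at about 70% in these data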;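 further: 0% = DMSO with NR2E3 transfected cells and 100% = cells lacking NR2E3 construct; higher means lower luciferase signal from less NR2E3 corepressor binding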
# GalR3 antag: GalR3 antagonists in HEK293 cells, primary screen, cell-based, fluorescence readout; Galanin receptor type 3 (Homo sapiens), O60755; HEK293 GalR3-CNG cAMP membrane potential fluorescence; galR3 body fused to GalR1 C-terminus; inhibition, % at 3 µM; 360,000 compounds, 0.44% hits;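 active means inhibition above the screen-wide average plus 3 SD, cut at about 13% in these data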;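 further: forskolin and galanin both at EC90 stimulate the cells; cAMP rise reported by CNG channel membrane potential dye signal; 0% = forskolin plus galanin with DMSO and 100% = forskolin alone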
# NR1D1 modulator: modulators of Rev-erb alpha DNA binding, primary screen, biochemical, FITC-DNA, fluorescence polarization, uHTS; activity, % at 10 µM; Rev-erbα–FITC-DNA binding, 90 min; Nuclear receptor subfamily 1 group D member 1 (Homo sapiens), P20393; 370,000 compounds, 0.79% hits; AID 1259318, 2017;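 active means activity above about 14%, limit read from the data; passing the limit was not always enough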;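 further: 0% = DMSO wells with 35 nM protein and 100% = DMSO wells with 750 nM protein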
# Target sequence (P20393 whole entry, looked up): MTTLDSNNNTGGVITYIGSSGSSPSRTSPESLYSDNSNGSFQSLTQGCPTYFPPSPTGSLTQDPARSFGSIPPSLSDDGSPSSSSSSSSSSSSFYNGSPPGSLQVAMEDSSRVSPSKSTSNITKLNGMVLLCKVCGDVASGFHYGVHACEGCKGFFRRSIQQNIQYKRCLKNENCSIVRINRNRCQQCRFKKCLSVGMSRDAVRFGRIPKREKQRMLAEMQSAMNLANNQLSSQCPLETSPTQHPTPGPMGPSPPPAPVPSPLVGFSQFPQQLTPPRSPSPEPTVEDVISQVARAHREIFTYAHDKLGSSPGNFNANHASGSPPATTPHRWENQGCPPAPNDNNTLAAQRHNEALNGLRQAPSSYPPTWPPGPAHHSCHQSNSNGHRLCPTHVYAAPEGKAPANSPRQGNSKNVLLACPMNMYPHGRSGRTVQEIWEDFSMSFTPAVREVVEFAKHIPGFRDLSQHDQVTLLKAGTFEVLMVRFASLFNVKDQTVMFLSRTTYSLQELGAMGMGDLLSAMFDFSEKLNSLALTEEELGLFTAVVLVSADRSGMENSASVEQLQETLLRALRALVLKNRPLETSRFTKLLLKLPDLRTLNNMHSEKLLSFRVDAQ
# PG9 Ab binder: binders of HIV-1 gp120 antibody PG9, primary screen, biochemical, TR-FRET. TR-FRET gp120-PG9 antibody binding. inhibition, % at 6.7 µM. 360,000 compounds, 0.43% hits; in the data active means inhibition above about 8.5%
# NR1D1 mod conf: modulators of Rev-erb alpha DNA binding, confirmation, biochemical, FITC-DNA, fluorescence polarization, single point | 3,000 compounds, 61% hits | 90 min | activation, % at 25 µM | AID 1259319, 2017 | shares compounds with NR1D1 modulator;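 active means activation at or above a set limit, or at least 3 SD above the negative control mean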;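 further: 0% = 35 nM protein with DMSO and 100% = 750 nM protein high control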
# RORg DNA counter: modulation of RORgamma DNA binding, dose response, counter-screen for Rev-erb alpha modulator project, biochemical, fluorescence polarization, FITC-DNA. shares compounds with NR1D1 modulator. purified RORgamma protein-FITC-DNA binding. IC50, µM. 910 compounds, 8% hits;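 active means Compounds whose fitted half-maximal concentration for disrupting protein-DNA binding is below 10 micromolar; the record names Rev-erb in its text, so the target is in doubt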
# An asterisk follows results filed as active; i = inactive; · = no result given.
SMILES,NR2E3 ag-1,NR2E3 ag-2,GalR3 antag,NR1D1 modulator,PG9 Ab binder,NR1D1 mod conf,others
CC(C)(C)c1ccc(-c2nnc(SCC(=O)Nc3ccc(S(=O)(=O)Nc4nccs4)cc3)n2Cc2ccco2)cc1,·,·,·,-3,·,·,
COC(=O)c1c(NC(=O)c2ccc(Br)s2)sc2c1CCC2,9,6,-5,25*,-2,28*,
Cc1ccc(-c2nc3ncccn3c2NC(=O)c2cccc(C)c2)cc1,·,·,·,-2,·,·,
CC1NC(=O)c2cc3ccccc3cc2-n2c1nc1cc(Cl)ccc1c2=O (stereo unspecified),·,-11,-7,16*,-1,0,
O=C(CCc1ccccc1)N[C@H]1C(=O)CCC[C@]12C(=O)N(Cc1ccccc1)c1ccccc12,·,·,·,1,·,·,
CCn1c(COc2ccc(C)cc2)nnc1SCC(=O)Nc1ccc(C(=O)OC)cc1,·,·,·,-5,·,·,
CC(C)CN1C(=O)C[C@@]2(C(=O)N(C)c3ccc(NS(=O)(=O)c4ccc(F)cc4)cc32)C1c1ccccc1 (stereo partly specified),·,·,·,1,·,·,
COc1ccccc1NC(=O)c1sc2nc3n(c(=O)c2c1C)CCC3,1,-24,0,43*,1,29*,
COc1ccc(C(=O)Nc2ccccc2-c2nnn(CC(N)=O)n2)cc1,·,-15,5,96*,-1,81*,RORg DNA counter=>40
CCOC(=O)c1sc(=NC(=O)c2cccc(C)c2)n(C)c1C,4,-48,2,-1,1,·,
CCCCN(C)C1=CC2=CC(=C(C#N)C#N)CCC2CC1 (stereo unspecified),1,-42,-5,69*,-10,34*,RORg DNA counter=>40
O=C(Cc1ccccc1)NC1CCCCN(Cc2cccc(Cl)c2)C1=O (stereo unspecified),·,·,·,-4,·,·,
COc1ccc(-c2nn(CC(=O)Nc3ccc(Cl)c(Cl)c3)c(=O)c3ccccc23)cc1,0,-3,-1,22*,2,14,
Cc1ccc(C(=O)n2ccc3ccc(-c4ccc5ccn(Cc6ccc(C#N)cc6)c5c4)cc32)cc1,·,·,·,40*,·,14*,
O=C(CNC(=O)Cc1ccccc1)NCC(=O)OCc1ccc(C(=O)c2ccccc2)cc1,2,-10,·,22*,·,20*,
O=C(CSc1nc(C2CC2)nc2ccccc12)Nc1ccccc1Cl,-2,-17,-6,21*,0,12,
COCc1cc(C)nc(SCC(=O)Nc2cccc(C)c2C)c1C#N,-1,-20,-3,9,-1,·,
C=CCOc1cccc(C2C(C(=O)c3cccs3)=C(O)C(=O)N2Cc2cccnc2)c1 (stereo unspecified),2,4,-4,-1,7,·,
COc1ccc(O)c(/C=N/Nc2nc(C)cc(-c3ccccc3)n2)c1,-2,-17,0,10,-1,·,
Cc1nonc1NC(=O)CSc1nc(C23CC4CC(CC(C4)C2)C3)nc2ccccc12,0,-13,-4,30*,0,22*,
CN1/C(=C/C(=S)NC(=O)C2(C)CC2(Cl)Cl)C(C)(C)c2ccccc21 (stereo unspecified),-3,0,-6,23*,0,-2,
CCOC(=O)N1CCN(C(=O)C[C@H]2C(=O)N(CCCOC)C3=CCCCC[C@]32C(=O)OC)CC1,·,·,·,-3,·,·,
Cc1cc2nc3c(=O)[nH]c(=O)nc-3n(C[C@@H](O)[C@@H](O)[C@@H](O)COP(=O)(O)O)c2cc1C,·,·,·,5,·,·,
CCOC(=O)N1CCN(C(=O)C[C@H]2C[C@@]3(C(=O)OC)C(=C[C@H](C(C)C)O[C@@H]3C3CC3)N(Cc3ccco3)C2=O)CC1,·,·,·,-3,·,·,
CCc1cccc(NC(=O)C2CCN(S(=O)(=O)c3ccc4[nH]c(=O)ccc4c3)CC2)c1,1,6,·,5,4,·,
SMILES,NR2E3 ag-1,NR2E3 ag-2,GalR3 antag,NR1D1 modulator,PG9 Ab binder,NR1D1 mod conf,others
FC(F)(F)c1cc(-c2ccccc2)nc2nc(N3CCOCC3)sc12,4,-6,-4,24*,1,8,
CCCC(Oc1ccc(Br)cc1)c1nc2c3cc(OC)c(OC)cc3nc(=S)n2[nH]1 (stereo unspecified),0,9,-2,47*,0,39*,RORg DNA counter=i
CCc1ccc(-c2cc(C(F)(F)F)n3nc(C(=O)Nc4c(C)nn(Cc5ccccc5Cl)c4C)cc3n2)s1,-1,14,-4,72*,-4,38*,RORg DNA counter=>40
COc1ccc(-c2oc(=O)c3cc(OC)c(OC)cc3c2C#CC2(O)CCCCC2)cc1,·,3,-2,27*,0,-3,
Fc1cccc(F)c1Cn1ccc2ccc(-c3ccc4ccn(Cc5c(F)cccc5F)c4c3)cc21,·,·,·,5,·,·,
CSc1nc2cc(C)nn2c(-c2ccc(C(C)(C)C)cc2)c1C#N,4,-15,2,44*,-2,12,
O=C(N/N=C\c1c(O)ccc2ccccc12)c1ccc(O)cc1,2,-25,-4,-3,0,·,
Nc1ccc2cc3ccc(N)cc3nc2c1,·,·,·,28*,·,27*,RORg DNA counter=>40
CCSC1=N/C(=C\c2ccc3c(c2)OCO3)C(=O)S1,1,5,1,3,0,·,
Cc1cc2nc(SCC(=O)Nc3nonc3C)c3c(c2cc1C)CCCC3,2,-13,-7,103*,1,81*,
Cc1ccc(-n2c(SCC(=O)Nc3ccc(OCc4ccccc4)cc3)nnc2-c2ccccc2)cc1,·,·,·,-3,·,·,
CCOC(=O)[C@]12CCCC3=C1N(CCC3)C(=O)[C@@H](CC(=O)NCc1ccc(OC)c(OC)c1)C2,·,·,·,1,·,·,
COc1ccc(-c2cc(-c3ccc(C)cc3)nc(SCc3nnc(-c4ccccc4)o3)c2C#N)cc1OC,-1,-4,-1,80*,-2,37*,RORg DNA counter=>40
COc1cccc(NC(=O)N2CC[C@@H]3[C@H]2c2cc(-c4cccc(C#N)c4)ccc2N(C)[C@@H]3CO)c1,·,·,·,3,·,·,
CCc1cc2c(C)ccc(C)c2nc1SCC(=O)Nc1c[nH]c(=O)[nH]c1=O,3,-29,3,53*,6,44*,RORg DNA counter=>40
COc1ccc(NC(=O)c2sc3nc(N4CCCC4)c4c(c3c2N)CC(C)(C)OC4)cc1,8,-37,6,127*,1,80*,RORg DNA counter=>40
O=C(c1ccc(Cl)c(S(=O)(=O)N2CCc3ccccc32)c1)N1CCN(c2ccccc2O)CC1,·,0,-4,-4,-3,·,
CCOC(=O)N[C@H](C(=O)N1CCC[C@H]1C(=O)NCCc1ccccc1Cl)c1ccccc1,·,·,-4,3,-1,·,
CC(=NNC(=O)CSc1nnc(-c2ccccc2)n1-c1ccccc1)c1cccc([N+](=O)[O-])c1,·,·,·,4,·,·,
